What was measured:
[1] = target: Sigma non-opioid intracellular receptor 1 (Cavia porcellus, UniProt Q60492); test: Displacement of [3H](+)-pentazocine from sigma 1 receptor in guinea pig brain membrane; assay type: cell membranes
Procedure, shortened: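 Guinea pig brain (minus cerebella) membranes were homogenized in ice-cold 0.32 M sucrose, pH 7.4, washed in 10 mM Tris-HCl, pH 7.4, and stored at −80 °C. Tritiated (+)-pentazocine (28 Ci/mmol; Kd 1.6 ± 0.3 nM, n = 3) was incubated with test compounds from 10^-11 to 10^-5 M in Tris-HCl, pH 7.4, for 150 min at 37 °C. Haloperidol defined nonspecific binding. Reactions were stopped by filtration through PEI-presoaked glass fiber filters.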

[2] = Displacement of [3H]DTG from sigma 2 receptor in guinea pig brain membrane; assay type: cell membranes, Cavia porcellus
Procedure, shortened: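 Guinea pig brain membranes were incubated with test compounds, with 400 nM (+)-SKF10,047 added to mask σ1 sites. Incubation was in 50 mM Tris-HCl, pH 8.0, for 120 min at room temperature. Reactions were stopped with ice-cold 10 mM Tris-HCl, pH 8.0, and filtered through glass fiber filters presoaked in 0.5% poly(ethylenimine).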

[3] = species: Cavia porcellus; test: Selectivity for sigma 1 receptor over sigma 2 receptor in guinea pig brain membranes; assay type: cell membranes; conditions: Membrane

Sigma non-opioid intracellular receptor 1, sequence (Q60492 whole entry): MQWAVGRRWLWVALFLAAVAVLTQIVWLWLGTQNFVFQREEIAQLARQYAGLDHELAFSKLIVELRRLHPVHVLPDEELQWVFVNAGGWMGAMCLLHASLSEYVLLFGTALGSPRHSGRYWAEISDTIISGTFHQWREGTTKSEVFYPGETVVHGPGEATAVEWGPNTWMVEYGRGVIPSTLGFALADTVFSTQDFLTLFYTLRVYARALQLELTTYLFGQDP

Structure (SMILES)	Ki [1] [µM]	Ki [2] [µM]	Ratio Ki [3]
C/C(=C\CN(C)Cc1ccccc1)c1ccc2ccccc2c1	0.00788	0.873	111
CN(C)CCC(C)(O)c1ccc2ccccc2c1 (racemic)	0.025	0.171	6.8
C/C(=C\CN(C)C)c1cccc2ccccc12	0.102	0.701	6.87
CC(CCN(C)C)c1cccc2ccccc12 (stereo not given)	0.0472	0.205	4.3
COc1ccc2cc(/C(C)=C/CN(C)C)ccc2c1	0.0214	0.985	46
C/C(=C\CN(C)C)c1ccc2ccccc2c1	0.0198	0.148	7.5
C/C(=C\CN(C)C)c1ccc2cc(O)ccc2c1	0.229	1.39	6.1
CC(CCN(C)C)c1ccc2cc(O)ccc2c1 (racemic)	0.019	1.33	70

Stronger by Ki [1], values ahead:

Ki [1] [µM]	Ki [2] [µM]	Ratio Ki [3]	Structure (SMILES)
0.00632	0.0757	12	C/C(=C\CN(C)Cc1ccccc1)c1ccc(-c2ccccc2)cc1
0.0058	0.591	102	CC(CCN(C)Cc1ccccc1)c1ccc(-c2ccccc2)cc1 (stereo not given)
0.0054	0.139	25.7	CC(CCN(C)Cc1ccccc1)c1ccc2ccccc2c1 (stereo not given)
0.0023	0.0604	26.3	COc1ccc2cc(C(C)CCN(C)C)ccc2c1 (racemic)
0.00195	0.0438	22.5	CC(CCN(C)C)c1ccc2ccccc2c1 (stereo not given)
0.0014	0.106	75.7	C/C(=C\CN(C)C)c1ccc(-c2ccccc2)cc1
0.00102	0.161	158	CC(CCN(C)C)c1ccc(-c2ccccc2)cc1 (stereo not given)

From ChEMBL document CHEMBL1144556, “Design, synthesis, and SAR analysis of novel selective sigma1 ligands” (Bioorg Med Chem, 2007)
